Rows were chosen to be rich in hits. Some 9.6% of all compounds tested hit in one or more screens of this group.
L major viab = inhibitors of Leishmania major promastigote growth. Leishmania major promastigotes, resazurin fluorescence viability. AID 1063. actives 9% (n = 200,000). inhibition, % at 10 µM; in the data active means inhibition above about 50%;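 further: promastigotes grown with compound for 44 hours at 28 °C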
TNAP inh hiacc = blocks human TNAP under high phosphate acceptor concentration. P05186. purified TNAP, CDP-star luminescence, 1 M DEA. inhibition, % at 20 µM. actives 0.03% (n = 200,000);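 active means over 50% inhibition of tissue-nonspecific alkaline phosphatase at 20 µM in the single-dose screen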;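 further: plate controls were DMSO wells for no effect and EDTA-quenched wells as full inhibition for full effect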
Target sequence (P05186 whole entry, looked up): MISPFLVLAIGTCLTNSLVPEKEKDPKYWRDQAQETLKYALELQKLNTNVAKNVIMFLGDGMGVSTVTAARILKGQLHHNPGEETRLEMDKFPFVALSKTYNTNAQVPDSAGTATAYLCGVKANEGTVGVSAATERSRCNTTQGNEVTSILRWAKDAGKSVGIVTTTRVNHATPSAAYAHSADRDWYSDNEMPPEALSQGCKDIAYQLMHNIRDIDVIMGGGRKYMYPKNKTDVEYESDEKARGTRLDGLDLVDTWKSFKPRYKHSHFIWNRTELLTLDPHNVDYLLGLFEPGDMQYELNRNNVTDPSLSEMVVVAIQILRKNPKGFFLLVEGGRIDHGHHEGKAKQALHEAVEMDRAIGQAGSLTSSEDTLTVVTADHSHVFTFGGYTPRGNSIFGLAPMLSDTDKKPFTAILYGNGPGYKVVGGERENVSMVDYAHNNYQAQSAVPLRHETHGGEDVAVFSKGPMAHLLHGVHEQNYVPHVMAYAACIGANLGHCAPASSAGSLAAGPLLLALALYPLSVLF
TNAP inh noacc = inhibitors of human TNAP without phosphate acceptor | P05186 | purified TNAP, CDP-star luminescence, 30 min | inhibition, % at 20 µM | actives 0.26% (n = 200,000);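 active means tissue-nonspecific alkaline phosphatase inhibition above about 50% at 20 µM in the single-dose screen, limit read from the data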;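 further: 0% = DMSO negative control and 100% = EDTA positive control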
TNAP act hiacc = increases human TNAP activity under high phosphate acceptor concentration; AID 1136; P05186; 200,000 tested, under 10 active; purified TNAP, CDP-star luminescence, 1 M DEA, 30 min; hits give high values; 0 = EDTA background, 1 = DMSO-only activity; activation factor at 20 µM;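 active means activation factor at least 2 at 20 µM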
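system = human TNAP | amount = enzyme diluted 1/800 final | reagent = 100 µM CDP-star substrate | signal = luminescent substrate turnover signal | dosing = one dose, 20 µM | benchmarks = EDTA negative control, DMSO positive control | measure = activation factor | timing = 30 min reaction, room temperature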
PTEN del growth = PTEN-deleted cell growth suppression; HCT116 PTEN-null viability, CellTiter-Glo, 60 h; hits give low values; viability, % at 10 µM; actives 1.2% (n = 140,000);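 active means viability at or below a set limit, 4 SD under the median of all tested compounds, cut at about 3.7% in these data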;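 further: PTEN knockout HCT116 line with beta catenin targeted HCT116 as companion control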
HCT116 bCat-KO = beta-catenin-lacking colon tumor cell growth suppression | HCT116 beta-catenin knockout viability, CellTiter-Glo, 60 h; hits give low values | viability, % at 10 µM | actives 1.5% (n = 140,000);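 active means viability at or under a set limit, the compound median less 4 SD, cut at about 6% in these data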;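 further: 0% = Hyamine 1622 control at 20 µM and 100% = untreated cell control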
* = called active by the depositor; . = not tested or not shown.

SMILES	L major viab	TNAP inh hiacc	TNAP inh noacc	TNAP act hiacc	PTEN del growth	HCT116 bCat-KO
O=C(Cn1cnc([N+](=O)[O-])n1)N/N=C/c1cccc2ccccc12	90.7*	-3.1	0.0	1	94.7	94.0
CC1=C(C(N)=O)C(c2cccnc2)n2nc(-c3cccc(C)c3)nc2N1 (stereo not given)	84.6*	.	.	.	88.3	102.5
N#C/C(=C\c1c[nH]c2ccccc12)C(=O)Nc1ncc(Cc2ccc(Cl)cc2Cl)s1	2.6	10.0	13.8	0.9	29.0	58.3
COc1cc(/C=C/CN2CCN(CCC(C)C)C(CCO)C2)ccc1O (stereo not given)	14.7	2.8	-4.0	1	.	.
CCOC(=O)Cn1c(=O)oc2cc(S(=O)(=O)Nc3cccc(C)c3)ccc21	6.0	-3.8	-17.1	1	16.2	5.2*
COc1ccc(S(=O)(=O)N(C)c2ccc(C(N)=O)cc2)cc1	-6.3	-2.7	-10.3	1	105.1	97.3
O=C(N/N=C/c1cc2c3c(c1O)CCCN3CCC2)c1ccccc1O	100.0*	18.7	-81.9	0.8	14.8	13.9
Cc1ccc(NC(=O)C2CCN(c3cnccn3)CC2)cc1C	88.8*	-4.8	0.8	1	.	.
COc1cc2c(cc1OC)C1(CCCC1)CNC2c1cccc([N+](=O)[O-])c1 (stereo not given)	17.1	1.7	-3.3	1	.	.
C/C(=N\NC(=O)c1nn(C)c(C)c1Br)c1cccc(NC(=O)c2ccoc2C)c1	-1.4	-5.0	0.2	1.1	97.5	100.8
O=C(NC(Cc1ccccc1)C(=O)O)/C(=C/c1ccc([N+](=O)[O-])cc1)NC(=O)c1ccccc1Br (stereo not given)	-1.7	3.7	-6.9	1	.	.
O=C1CN(C(=O)c2ccco2)C(c2ccccc2)c2cc(Cl)ccc2N1 (stereo not given)	17.2	1.8	-8.0	1	73.9	71.3
COc1ccc2[nH]c(=O)c(CN(CC3CCCO3)C(=S)Nc3ccccc3)cc2c1 (stereo not given)	39.7	0.8	-1.3	1	.	.
CC(=O)Nc1ccc(NC(=O)CN(c2cc(Cl)ccc2Cl)S(C)(=O)=O)cc1	-1.5	-1.6	-5.5	1	.	.
O=C1CCCN1CCCNc1ncnc2sccc12	1.6	-2.4	-7.7	1	.	.
CC/C(=N\NC(=S)Nc1cc(C)ccc1C)c1ccc(OC(F)F)cc1	73.8*	4.9	-40.7	1	84.5	81.5
CCNc1ccc(C(=O)Nc2ccc3nc(C)sc3c2)cc1[N+](=O)[O-]	5.4	6.5	4.9	0.9	83.2	91.8
O=C(CN1CCN(Cc2ccc3c(c2)OCO3)CC1)c1c[nH]c2ccccc12	85.9*	-3.1	-8.9	1	63.6	65.5
COc1cccc(C2C(=O)N(C3CCCCC3)CC(=O)N2Cc2ccc(F)cc2)c1 (stereo not given)	53.2*	-0.3	22.6	1	102.6	95.6
COc1cc(NC(=O)C2=C(N3CCOCC3)/C(=C\c3ccc(Cl)cc3Cl)CC2)cc(OC)c1OC	96.6*	-7.8	-10.7	1.1	66.7	71.1
CC1CCc2nc(NC(=O)CN3CCN(Cc4ccc5c(c4)OCO5)CC3)sc2C1 (stereo not given)	99.4*	-1.7	-10.4	1	75.4	51.3
COc1ccc(C(=O)NC(=S)Nc2ccc3c4c(cccc24)CC3)cc1OC	-7.7	-4.6	-4.8	1	88.6	86.5
N#Cc1c(N)oc(-c2ccco2)c1-c1ccco1	4.1	-3.0	-10.7	1	11.5	5.9*
CC(Nc1nc(N2CCNCC2)nc2ccccc12)c1ccccc1 (stereo not given)	100.3*	1.5	-4.9	1	.	.
Cc1cccc(C)c1C(=NCCCN(C)C)c1ccccc1	47.1	1.9	-7.9	1	79.6	85.0
SMILES	L major viab	TNAP inh hiacc	TNAP inh noacc	TNAP act hiacc	PTEN del growth	HCT116 bCat-KO
Cc1ccc(NC2=C(CC(=O)O)C(c3ccccc3)N(c3ccc(C)cc3)C2=O)cc1 (stereo not given)	28.5	-3.6	4.7	1	43.0	52.8
O=S(=O)(Nc1nc2ccccc2nc1N1CCc2ccccc2C1)c1ccc(Br)cc1	13.2	7.8	2.4	0.9	61.9	63.5
CCN1/C(=C2/SC(=S)NC2=O)Sc2ccccc21	76.5*	6.9	8.9	0.9	.	.
CN1CCN(S(=O)(=O)c2cccc(C(=O)Nc3ccccc3N3CCOCC3)c2)CC1	3.9	-6.0	-12.5	1.1	.	.
CCN(CC)c1ccc(/C=N/NC(=O)Cc2cccs2)c(O)c1	98.2*	4.0	-11.6	1	6.3	5.2*
Cc1cc2cc(CN(Cc3ccc4c(c3)OCO4)C(=O)c3cnccn3)c3nnnn3c2cc1C	21.7	-7.3	-10.0	1.1	85.1	97.2
CC/C(=N\NC(=S)Nc1ccc(OC)cc1)c1ccc(OC(F)F)cc1	-3.9	-1.8	-5.4	1	65.2	68.8
O=C(Cn1[nH]c(=O)c2ccccc2c1=O)NC1CCN(Cc2ccccc2)CC1	68.8*	-0.8	-9.7	1	88.0	77.6
COc1ccc(-c2nc3ccccc3c(C(=O)Nc3ccc(S(=O)(=O)Nc4cc(C)on4)cc3)c2C)cc1	-1.6	-5.2	-11.1	1.1	27.0	24.4
O=C(CCCN1CCOCC1)c1ccc2c(c1)OCCO2	89.5*	-5.1	-14.1	1.1	104.4	104.2
COc1ccc2[nH]c(=O)c(CN(Cc3cccs3)Cc3nnnn3C(C)(C)C)cc2c1	99.5*	-3.4	-15.6	1	81.5	78.7
COc1cccc(CC(=O)N2CCN(c3ccccc3[N+](=O)[O-])CC2)c1	21.3	-0.3	-0.4	1	.	.
CCN(CC)CCN(Cc1cc2cc(C)ccc2[nH]c1=O)C(=S)NCc1ccco1	60.9*	-2.8	-4.1	1	78.3	69.7
CN1CCN(CCCC(=O)c2ccc(C3CCCC3)cc2)CC1	97.1*	-3.7	-6.2	1	63.0	49.9
Cc1cccc(NC(=O)CSc2ccc(-c3ccco3)nn2)c1	19.4	-2.2	-4.5	1	94.5	89.3
c1ccc2c(N3CCCCC3)nc(N3CCOCC3)nc2c1	16.9	0.6	-5.9	1	.	.
Cc1ccc(NP(=O)(Nc2ccc(C)cc2)Nc2ccc(C)cc2)cc1	57.6*	-8.4	-54.2	1.1	.	.
COCCn1c(SCC(=O)Nc2cccc(C)n2)nnc1-c1ccco1	-2.7	-6.3	-5.7	1.1	.	.
COc1ccc(/C=N/OC/C(O)=C(\C#N)c2nc3ccccc3[nH]2)cc1OC	-3.8	-0.7	-11.8	1	83.5	73.4
CC(c1nnnn1C(C)(C)C)N(Cc1cccnc1)Cc1ccccc1Cl (stereo not given)	96.5*	-2.4	-7.4	1	74.8	83.7
C=CCNC(=O)CSc1n[nH]c(-c2cc(Cl)ccc2OC)n1	10.0	-1.7	28.1	1	.	.

Screening data: PubChem, several laboratories
